Data taken from ChEMBL document CHEMBL1139577, “Discovery of 3-OH-3-methylpipecolic hydroxamates: potent orally active inhibitors of aggrecanase and MMP-13” (Bioorg Med Chem Lett, 2005).

System: not listed separately
Assay: Inhibitory concentration against MMP-13
Settings: not given

Row | Structure (SMILES) | IC50
1 | Cc1c(F)cccc1COc1ccc(S(=O)(=O)N2CCC[C@@](C)(O)[C@@H]2C(=O)NO)cc1 | 3.2 nM
2 | C[C@@]1(O)CCCN(S(=O)(=O)c2ccc(OCc3cnccn3)cc2)[C@H]1C(=O)NO | 7.4 nM
3 | C[C@@]1(O)CCCN(S(=O)(=O)c2ccc(OCc3ccc(F)cc3)cc2)[C@H]1C(=O)NO (stereo in doubt; 11) | 3.7 nM
4 | C[C@@]1(O)CCCN(S(=O)(=O)c2ccc(OCc3cccc4ccncc34)cc2)[C@H]1C(=O)NO | 18 nM
5 | CC[C@@]1(O)CCCN(S(=O)(=O)c2ccc(OCc3ccc(F)cc3)cc2)[C@H]1C(=O)NO | 1.6 nM
6 | Cc1ncccc1COc1ccc(S(=O)(=O)N2CCC[C@@](C)(O)[C@@H]2C(=O)NO)cc1 | 1.5 nM
7 | C[C@@]1(O)CCCN(S(=O)(=O)c2ccc(OCc3ccccc3C#N)cc2)[C@H]1C(=O)NO | 9.7 nM
8 | Cc1cc(F)ccc1COc1ccc(S(=O)(=O)N2CCC[C@@](C)(O)[C@@H]2C(=O)NO)cc1 | 2.9 nM
9 | CC[C@]1(O)CCCN(S(=O)(=O)c2ccc(OCc3ccc(F)cc3)cc2)[C@H]1C(=O)NO | 3.6 nM
10 | C[C@@]1(O)CCCN(S(=O)(=O)c2ccc(OCc3cccc(F)c3)cc2)[C@H]1C(=O)NO | 1.5 nM
11 | C[C@@]1(O)CCCN(S(=O)(=O)c2ccc(OCc3ccccc3F)cc2)[C@H]1C(=O)NO | 0.49 nM

System: not listed separately
Assay: Half life in dog
Format: ADME, Canis lupus familiaris
Settings: in vivo

Row | Structure (SMILES) | half-life
12 | CC1(C)C[C@@H](O)CN(S(=O)(=O)c2ccc(OCc3ccc(Cl)cc3Cl)cc2)[C@H]1C(=O)NO | 2 h

Biological target: Disintegrin and metalloproteinase domain-containing protein 17 (Rattus norvegicus, UniProt Q9Z1K9)
Assay: Inhibitory concentration against rat TACE
Settings: not given

Sequence of Disintegrin and metalloproteinase domain-containing protein 17 (Q9Z1K9 whole entry, the tested form may be a part): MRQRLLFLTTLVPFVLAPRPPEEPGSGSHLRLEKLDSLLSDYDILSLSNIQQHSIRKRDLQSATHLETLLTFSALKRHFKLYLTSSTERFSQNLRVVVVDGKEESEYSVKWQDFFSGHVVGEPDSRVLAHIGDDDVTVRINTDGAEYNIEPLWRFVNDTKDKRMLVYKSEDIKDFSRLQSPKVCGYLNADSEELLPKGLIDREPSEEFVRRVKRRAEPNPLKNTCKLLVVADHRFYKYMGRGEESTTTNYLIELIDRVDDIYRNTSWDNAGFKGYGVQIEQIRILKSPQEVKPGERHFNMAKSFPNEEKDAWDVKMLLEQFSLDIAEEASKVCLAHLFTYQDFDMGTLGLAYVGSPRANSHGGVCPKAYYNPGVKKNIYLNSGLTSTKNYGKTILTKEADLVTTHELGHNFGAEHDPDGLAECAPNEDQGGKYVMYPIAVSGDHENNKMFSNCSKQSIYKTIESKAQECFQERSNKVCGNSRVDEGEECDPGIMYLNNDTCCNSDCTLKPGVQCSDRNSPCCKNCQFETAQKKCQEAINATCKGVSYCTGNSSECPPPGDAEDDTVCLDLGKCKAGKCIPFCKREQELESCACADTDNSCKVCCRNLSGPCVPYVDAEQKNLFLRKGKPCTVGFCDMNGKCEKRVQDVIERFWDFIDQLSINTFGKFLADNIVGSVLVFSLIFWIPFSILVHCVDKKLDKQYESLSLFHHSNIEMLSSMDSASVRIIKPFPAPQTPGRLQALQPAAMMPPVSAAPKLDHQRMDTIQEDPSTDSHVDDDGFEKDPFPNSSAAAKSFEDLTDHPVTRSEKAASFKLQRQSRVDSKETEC

Row | Structure (SMILES) | IC50
13 | C[C@@]1(O)CCCN(S(=O)(=O)c2ccc(OCc3ccc(F)cc3)cc2)[C@H]1C(=O)NO (stereo in doubt; 17) | 14 nM
14 | Cc1c(F)cccc1COc1ccc(S(=O)(=O)N2CCC[C@@](C)(O)[C@@H]2C(=O)NO)cc1 | 10 nM
15 | C[C@@]1(O)CCCN(S(=O)(=O)c2ccc(OCc3ccc(F)cc3)cc2)[C@H]1C(=O)NO (stereo in doubt; 11) | 14 nM
16 | CC[C@@]1(O)CCCN(S(=O)(=O)c2ccc(OCc3ccc(F)cc3)cc2)[C@H]1C(=O)NO | 18 nM
17 | Cc1cc(F)ccc1COc1ccc(S(=O)(=O)N2CCC[C@@](C)(O)[C@@H]2C(=O)NO)cc1 | 15 nM
18 | CC[C@]1(O)CCCN(S(=O)(=O)c2ccc(OCc3ccc(F)cc3)cc2)[C@H]1C(=O)NO | 1.7 nM

System: not listed separately
Assay: Half life in rat
Format: ADME
Settings: in vivo
In short: (§1)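 Male Sprague–Dawley rats with jugular vein catheters got an iv bolus of 5 mg/kg in glycerol formal. Jugular blood was drawn at 5, 15 and 30 min and at 1, 2, 4, 6, 8 and 24 h. Plasma was diluted with an equal volume of water, extracted with MTBE and assayed by LC–MS/MS. Parameters were derived by non-compartmental analysis.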

Row | Structure (SMILES) | half-life
19 | CC1(C)C[C@@H](O)CN(S(=O)(=O)c2ccc(OCc3ccc(Cl)cc3Cl)cc2)[C@H]1C(=O)NO | 2 h

Biological target: not listed separately
Assay: Inhibitory concentration against aggrecanase from porcine chondrocytes using [35S]-sulfate (5 mCi/ml) as radioligand and adding IL-1alpha (5 ng/ml) incubated for 10h
Parameters: species or system Sus scrofa
Settings: not given
In short: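 Cell-based assay in porcine chondrocytes. Glycosaminoglycan chains were labelled by including [³⁵S]sulfate (5 mCi/ml) in the culture medium, and unincorporated label was washed out before aggrecan degradation was assessed.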

Row | Structure (SMILES) | IC50
20 | Cc1c(F)cccc1COc1ccc(S(=O)(=O)N2CCC[C@@](C)(O)[C@@H]2C(=O)NO)cc1 | 11 nM
21 | C[C@@]1(O)CCCN(S(=O)(=O)c2ccc(OCc3ccc(F)cc3)cc2)[C@H]1C(=O)NO (stereo in doubt; 11) | 120 nM
22 | C[C@@]1(O)CCCN(S(=O)(=O)c2ccc(OCc3cccc4ccncc34)cc2)[C@H]1C(=O)NO | 17 nM
23 | CC[C@@]1(O)CCCN(S(=O)(=O)c2ccc(OCc3ccc(F)cc3)cc2)[C@H]1C(=O)NO | 500 nM
24 | Cc1ncccc1COc1ccc(S(=O)(=O)N2CCC[C@@](C)(O)[C@@H]2C(=O)NO)cc1 | 51 nM
25 | Cc1cc(F)ccc1COc1ccc(S(=O)(=O)N2CCC[C@@](C)(O)[C@@H]2C(=O)NO)cc1 | 4.7 nM
26 | CC[C@]1(O)CCCN(S(=O)(=O)c2ccc(OCc3ccc(F)cc3)cc2)[C@H]1C(=O)NO | 490 nM
27 | C[C@@]1(O)CCCN(S(=O)(=O)c2ccc(OCc3cccc(F)c3)cc2)[C@H]1C(=O)NO | 85 nM
28 | C[C@@]1(O)CCCN(S(=O)(=O)c2ccc(OCc3ccccc3F)cc2)[C@H]1C(=O)NO | 14 nM

System: not listed separately
Assay: Clearance in rat
Format: ADME, organism-based
Settings: plasma, read-out: Clp
In short: as §1

Row | Structure (SMILES) | clearance
29 | CC1(C)C[C@@H](O)CN(S(=O)(=O)c2ccc(OCc3ccc(Cl)cc3Cl)cc2)[C@H]1C(=O)NO | 44 mL/min/kg

System: not listed separately
Assay: Clearance in dog
Format: ADME, organism-based, Canis lupus familiaris
Settings: plasma, read-out: Clp

Row | Structure (SMILES) | clearance
30 | CC1(C)C[C@@H](O)CN(S(=O)(=O)c2ccc(OCc3ccc(Cl)cc3Cl)cc2)[C@H]1C(=O)NO | 25 mL/min/kg

Biological target: T1, A disintegrin and metalloproteinase with thrombospondin motifs 4 (Homo sapiens) (UniProt O75173)
T1 sequence (whole entry): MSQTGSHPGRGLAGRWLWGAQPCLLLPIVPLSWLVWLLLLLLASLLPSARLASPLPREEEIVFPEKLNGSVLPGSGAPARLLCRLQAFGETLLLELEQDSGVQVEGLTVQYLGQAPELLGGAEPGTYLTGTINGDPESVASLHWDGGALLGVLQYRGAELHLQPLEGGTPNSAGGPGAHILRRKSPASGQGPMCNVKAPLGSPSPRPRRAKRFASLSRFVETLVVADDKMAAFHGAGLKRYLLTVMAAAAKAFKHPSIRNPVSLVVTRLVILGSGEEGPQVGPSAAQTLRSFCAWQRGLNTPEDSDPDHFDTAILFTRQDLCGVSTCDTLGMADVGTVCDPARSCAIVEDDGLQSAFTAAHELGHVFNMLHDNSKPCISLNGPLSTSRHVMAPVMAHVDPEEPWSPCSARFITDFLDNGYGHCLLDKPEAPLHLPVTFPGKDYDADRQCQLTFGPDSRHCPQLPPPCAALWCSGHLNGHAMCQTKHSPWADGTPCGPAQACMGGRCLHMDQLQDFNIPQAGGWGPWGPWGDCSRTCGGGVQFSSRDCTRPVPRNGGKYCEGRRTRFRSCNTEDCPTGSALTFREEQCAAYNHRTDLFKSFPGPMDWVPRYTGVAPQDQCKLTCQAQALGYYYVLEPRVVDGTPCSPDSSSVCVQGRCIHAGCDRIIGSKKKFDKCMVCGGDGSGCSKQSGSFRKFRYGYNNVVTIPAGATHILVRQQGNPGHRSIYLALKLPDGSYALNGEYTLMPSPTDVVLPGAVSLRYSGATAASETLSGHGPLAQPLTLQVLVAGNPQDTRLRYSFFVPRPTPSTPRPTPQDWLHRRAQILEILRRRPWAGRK
Assay: Inhibitory concentration at 500 nM against aggrecanase from porcine chondrocytes using [35S]-sulfate (5 mCi/ml) as radioligand and adding IL-1alpha (5 ng/ml) incubated for 10h
Settings: Sus scrofa, target entry is the homologue from another species

Row | Structure (SMILES) | inhibition
31 | C[C@@]1(O)CCCN(S(=O)(=O)c2ccc(OCc3cnccn3)cc2)[C@H]1C(=O)NO | 8%
32 | C[C@@]1(O)CCCN(S(=O)(=O)c2ccc(OCc3ccccc3C#N)cc2)[C@H]1C(=O)NO | 55%

Biological target: T2, Interstitial collagenase (Homo sapiens, UniProt P03956)
T2 sequence (P03956 whole entry): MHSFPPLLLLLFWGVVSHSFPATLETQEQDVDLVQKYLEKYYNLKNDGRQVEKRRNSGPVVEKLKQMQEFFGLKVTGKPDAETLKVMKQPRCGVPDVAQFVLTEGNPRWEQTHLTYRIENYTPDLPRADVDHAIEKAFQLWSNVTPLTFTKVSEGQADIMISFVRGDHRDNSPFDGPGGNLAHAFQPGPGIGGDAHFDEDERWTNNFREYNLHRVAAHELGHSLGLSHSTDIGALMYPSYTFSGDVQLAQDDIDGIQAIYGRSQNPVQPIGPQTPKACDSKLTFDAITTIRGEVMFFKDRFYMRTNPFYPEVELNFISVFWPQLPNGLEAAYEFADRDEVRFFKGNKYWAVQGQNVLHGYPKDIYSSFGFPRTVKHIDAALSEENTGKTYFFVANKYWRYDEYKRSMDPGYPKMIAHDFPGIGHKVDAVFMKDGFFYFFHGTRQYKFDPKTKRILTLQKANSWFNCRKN
Assay: Inhibitory concentration against MMP-1
Settings: not given

Row | Structure (SMILES) | IC50
33 | C[C@@]1(O)CCCN(S(=O)(=O)c2ccc(OCc3ccc(F)cc3)cc2)[C@H]1C(=O)NO (stereo in doubt; 17) | 420 nM
34 | Cc1c(F)cccc1COc1ccc(S(=O)(=O)N2CCC[C@@](C)(O)[C@@H]2C(=O)NO)cc1 | 1300 nM
35 | C[C@@]1(O)CCCN(S(=O)(=O)c2ccc(OCc3cnccn3)cc2)[C@H]1C(=O)NO | 1600 nM
36 | C[C@@]1(O)CCCN(S(=O)(=O)c2ccc(OCc3ccc(F)cc3)cc2)[C@H]1C(=O)NO (stereo in doubt; 11) | 420 nM
37 | C[C@@]1(O)CCCN(S(=O)(=O)c2ccc(OCc3cccc4ccncc34)cc2)[C@H]1C(=O)NO | 7800 nM
38 | CC[C@@]1(O)CCCN(S(=O)(=O)c2ccc(OCc3ccc(F)cc3)cc2)[C@H]1C(=O)NO | 500 nM
39 | Cc1ncccc1COc1ccc(S(=O)(=O)N2CCC[C@@](C)(O)[C@@H]2C(=O)NO)cc1 | 1600 nM
40 | C[C@@]1(O)CCCN(S(=O)(=O)c2ccc(OCc3ccccc3C#N)cc2)[C@H]1C(=O)NO | 2700 nM
41 | CC[C@]1(O)CCCN(S(=O)(=O)c2ccc(OCc3ccc(F)cc3)cc2)[C@H]1C(=O)NO | 1100 nM
42 | C[C@@]1(O)CCCN(S(=O)(=O)c2ccc(OCc3cccc(F)c3)cc2)[C@H]1C(=O)NO | 340 nM
43 | C[C@@]1(O)CCCN(S(=O)(=O)c2ccc(OCc3ccccc3F)cc2)[C@H]1C(=O)NO | 180 nM
